# High-throughput results from PubChem BioAssay.
# Sampled rows, rich in hits. Any-hit rate of the full collection: about 1.1%.
# CAL PDZ FP-1: blocks peptide binding to the human CAL PDZ domain | Q9HD26 | purified CAL PDZ, TMR-peptide fluorescence polarization, 1 h | inhibition, % at 24.9 µM | hit rate 0.92% among 300,000;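 active = mean inhibition of at least 30% with at least half of replicates also reaching 30%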;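 note: 0% = DMSO neutral control and 100% = excess unlabeled competitor peptide PRC23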
# CAL PDZ FP-2: human CAL PDZ-peptide interaction inhibition; hit rate 0.02% among 330,000; inhibition, % at 20 µM; Q9HD26; purified CAL PDZ, TMR-peptide fluorescence polarization, 1 h;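 active = highest replicate inhibition of at least 40%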;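 note: plate controls were DMSO neutral control wells for no effect and unlabeled competitor peptide control wells for full effect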
#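 Test system: purified CerCALP PDZ construct; Compound dosing: one concentration, 20 µM compound; Also added: TMR-labelled reporter peptide T*-PRC34 bound in PDZ groove; Read-out: inhibition from polarization loss; Controls: unlabelled peptide and DMSO controls; Signal: FP readout, S and P plane fluorescence; Incubation: 1 h at RT.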
# PDI turbidity: PDI (human) enzyme inhibition; AID 588391; PDI insulin aggregation turbidity, A650, 90 min; hit rate 0.052% among 350,000; inhibition, % at 10 µM;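 active = mean inhibition across replicates of 30% or more, whatever share of single replicates reach that level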
# ERAP1 inh: inhibitors of human ERAP1 aminopeptidase | Q9NZ08 | recombinant ERAP1, Leu-AMC fluorescence, 60 min | inhibition, % at 10.7 µM | hit rate 0.15% among 340,000 | AID 652197;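 active = mean replicate inhibition of at least 30%, or all replicates individually reaching that 30% level; inactive = mean below 30% and not every replicate reaching it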;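 note: 0% = neutral control wells and 100% = L-leucinethiol positive control wells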
# ERp5 block: inhibitors of human ERp5. Q15084. AID 651711. inhibition, % at 9.99 µM. hit rate 0.05% among 350,000. ERp5 insulin aggregation, absorbance 650 nm, 90 min;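 active = mean replicate inhibition above about 25%, with every replicate also reaching it, limit read from the data, passing the limit was not always enough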
# Rin1-Abl PPI inh: blocks binding of human Rin1 to Abl | AID 588664 | hit rate 0.4% among 360,000 | P00519+Q13671 | TR-FRET Rin1/Abl binding, biochemical | inhibition, % at 7.35 µM; in the data active = inhibition above about 5%, passing the limit was not always enough
# Target sequence (P00519 whole entry, looked up): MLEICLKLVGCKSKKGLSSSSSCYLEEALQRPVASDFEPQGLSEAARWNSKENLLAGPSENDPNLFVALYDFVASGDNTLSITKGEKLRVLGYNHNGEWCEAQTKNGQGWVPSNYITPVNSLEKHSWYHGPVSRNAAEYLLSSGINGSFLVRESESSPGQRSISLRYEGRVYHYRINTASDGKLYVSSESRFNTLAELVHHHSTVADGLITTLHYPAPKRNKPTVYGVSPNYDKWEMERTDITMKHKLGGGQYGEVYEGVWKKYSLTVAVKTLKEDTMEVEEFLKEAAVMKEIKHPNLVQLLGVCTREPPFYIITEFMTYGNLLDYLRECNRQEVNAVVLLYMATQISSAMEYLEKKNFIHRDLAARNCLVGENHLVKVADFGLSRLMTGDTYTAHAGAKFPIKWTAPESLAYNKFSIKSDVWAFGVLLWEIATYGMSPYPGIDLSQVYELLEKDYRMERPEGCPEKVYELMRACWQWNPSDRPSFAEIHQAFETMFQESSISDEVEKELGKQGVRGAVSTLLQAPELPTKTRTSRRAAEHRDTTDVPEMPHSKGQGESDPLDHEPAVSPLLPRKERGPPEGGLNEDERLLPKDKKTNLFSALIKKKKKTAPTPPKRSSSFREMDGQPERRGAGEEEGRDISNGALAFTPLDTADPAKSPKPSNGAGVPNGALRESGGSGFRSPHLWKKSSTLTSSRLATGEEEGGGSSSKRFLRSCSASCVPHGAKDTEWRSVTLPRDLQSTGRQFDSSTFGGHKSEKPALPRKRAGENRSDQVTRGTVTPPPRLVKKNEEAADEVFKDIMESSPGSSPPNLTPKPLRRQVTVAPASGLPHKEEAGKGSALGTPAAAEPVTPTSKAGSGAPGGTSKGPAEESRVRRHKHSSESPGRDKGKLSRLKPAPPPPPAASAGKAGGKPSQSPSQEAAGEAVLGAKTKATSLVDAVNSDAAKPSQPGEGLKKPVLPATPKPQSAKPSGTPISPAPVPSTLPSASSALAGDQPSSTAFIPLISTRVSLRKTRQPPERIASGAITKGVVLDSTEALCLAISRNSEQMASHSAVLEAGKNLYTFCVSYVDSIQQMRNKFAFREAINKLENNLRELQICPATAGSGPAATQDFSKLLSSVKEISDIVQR
# Target sequence (Q13671 whole entry, looked up): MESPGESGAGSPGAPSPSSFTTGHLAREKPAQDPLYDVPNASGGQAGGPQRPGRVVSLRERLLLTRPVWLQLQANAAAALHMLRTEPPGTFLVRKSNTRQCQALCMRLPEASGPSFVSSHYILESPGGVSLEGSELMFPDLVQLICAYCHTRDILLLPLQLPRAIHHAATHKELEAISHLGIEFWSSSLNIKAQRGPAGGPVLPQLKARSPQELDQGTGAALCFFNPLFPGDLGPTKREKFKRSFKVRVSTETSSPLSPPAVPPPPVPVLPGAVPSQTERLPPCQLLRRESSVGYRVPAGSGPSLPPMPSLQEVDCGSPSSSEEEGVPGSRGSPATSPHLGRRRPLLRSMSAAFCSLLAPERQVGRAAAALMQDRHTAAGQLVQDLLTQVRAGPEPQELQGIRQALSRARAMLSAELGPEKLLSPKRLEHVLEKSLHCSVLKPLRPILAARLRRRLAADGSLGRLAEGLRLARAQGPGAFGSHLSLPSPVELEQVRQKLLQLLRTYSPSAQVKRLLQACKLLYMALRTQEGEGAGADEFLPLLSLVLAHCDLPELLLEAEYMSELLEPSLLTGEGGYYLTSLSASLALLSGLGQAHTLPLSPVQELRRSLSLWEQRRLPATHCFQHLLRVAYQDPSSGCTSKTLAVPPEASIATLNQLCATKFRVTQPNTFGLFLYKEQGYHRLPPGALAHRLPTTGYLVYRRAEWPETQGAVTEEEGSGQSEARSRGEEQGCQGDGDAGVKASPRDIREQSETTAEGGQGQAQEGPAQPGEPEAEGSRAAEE
# * marks the source's active call; other numbers are inactive results; nt = no result given; + = active, no number.
SMILES,CAL PDZ FP-1,CAL PDZ FP-2,PDI turbidity,ERAP1 inh,ERp5 block,Rin1-Abl PPI inh
CC(=O)N1[C@@H]2c3ccc(-c4ccccc4F)c(=O)n3C[C@@H]2[C@@H](CO)[C@@H]1C(=O)N(C)C,nt,nt,nt,-2.3,1.3,nt
O=S(=O)(Nc1cc(Sc2ncn[nH]2)c(O)c2ccccc12)c1ccccc1,3.6,7.8,-5.2,56.1*,-4.2,7.5
C[C@@H]1CN([C@H](C)CO)S(=O)(=O)c2ccc(Br)cc2O[C@H]1CN(C)Cc1cncnc1,nt,nt,nt,-1.8,0.1,nt
COc1ccc(C(=O)NCC(=O)OCC(=O)c2cc(OC)c(OC)c(OC)c2)cc1OC,-1.3,-1.7,-2.2,-0.9,-6.6,-3.9
COc1ccc(OC)c(NC(=O)CSc2ccccc2)c1,54.4*,nt,-5.4,nt,nt,0.5
CO[C@H]1CN(C)C(=O)c2ccc(NS(C)(=O)=O)cc2OC[C@@H](C)N(C(=O)C2CCC2)C[C@@H]1C,nt,nt,nt,-1.7,-2.6,nt
CCOc1ccccc1-n1nnnc1SCC(=O)NC(=O)Cc1ccccc1,1.9,-2.2,-9.4,33.2*,4.2,0.0
O=C(Cc1cccnc1)N1CC(=O)N2[C@H](C1)[C@@H](c1ccc(C3=CCCCC3)cc1)[C@@H]2CO,nt,nt,nt,1.4,9.8,nt
COC(=O)c1ccc(C(=O)Nc2ccc3nc(-c4ccncc4)[nH]c3c2)cc1,58.5*,-3.8,3.0,1.1,4.5,-2.9
O=C(C[C@H]1CC[C@H](NC(=O)NC2CCCCC2)[C@@H](CO)O1)NCc1ccccc1,nt,nt,nt,1.7,6.7,nt
CCOCc1cc(=O)[nH]c(SC)n1,70.4*,-1.4,-2.4,0.4,1.7,0.9
CC(=O)c1ccc(NC(=S)N(CCCN(C)C)Cc2ccccc2)cc1,57.7*,0.4,-2.8,0.2,-2.3,3.1
Cc1ccccc1C(=O)NN1C(=O)CSC1=S,-6.0,1.0,-7.7,-0.8,2.8,-12.3
Cc1c(-n2cc(C(=O)c3cc(Br)ccc3O)cc(C#N)c2=O)c(=O)n(-c2ccccc2)n1C,-5.1,nt,35.2*,nt,nt,3.9
C1CCN(c2nc3nonc3nc2N2CCCC2)C1,0.9,-1.8,-0.2,nt,nt,0.4
C[C@H]1CN([C@@H](C)CO)C(=O)Cc2cc(NC(=O)CCN3CCOCC3)ccc2O[C@@H]1CN(C)S(=O)(=O)c1cccs1,nt,nt,nt,-1.6,-4.4,nt
O=C(CNS(=O)(=O)c1cccc(Br)c1)NCCCc1ccccc1,44.3*,-0.9,2.6,1.3,1.2,0.3
S=c1[nH]nc(NCCCN2CCOCC2)s1,-1.9,-1.4,-4.0,86.5*,-6.1,2.1
Cc1ccc(N2C(=O)C3C(C2=O)C(C(=O)c2ccc(Cl)cc2)N2CCCC32)cc1 (centres undefined),41.9*,0.0,2.4,nt,nt,-1.1
Cc1cccc(NC(=O)CSc2nc(=O)n(CCCN3CCOCC3)c3c2CCCC3)c1,47.8*,-1.3,5.2,-1.1,-1.3,0.7
CCOCCCNC(=O)c1ccc(OC(C)=O)cc1,36.5*,-1.2,-6.7,nt,nt,0.2
Cc1cc(C(=O)COc2ccccc2Cl)c(C)n1-c1ccc2c(c1)OCO2,45.4*,-0.7,-1.0,-3.0,1.9,-4.3
O=C(NNc1cc(N2CCCC2)nc(N2CCCC2)n1)c1ccc([N+](=O)[O-])cc1,30.0*,-1.6,-3.5,0.8,-4.3,-2.1
O=C(NCC1(c2ccccc2)CCCC1)C(=O)NCC1(c2ccccc2)CCCC1,-4.8,-0.1,0.8,nt,nt,-3.5
C=CCNc1ncnc2c1ncn2[C@H]1CN(Cc2ccccc2)C[C@@H](CO)O1,nt,nt,5.6,-3.1,-1.2,-0.2
SMILES,CAL PDZ FP-1,CAL PDZ FP-2,PDI turbidity,ERAP1 inh,ERp5 block,Rin1-Abl PPI inh
COc1cc(/C=C(/C#N)C(=O)NCCCc2ccccc2)ccc1OCC(=O)O,22.6,-1.0,-3.8,35.3*,0.7,-2.6
COc1ccc(-n2nc(C(=O)NCC(=O)N(C)Cc3ccccc3)c3ccccc3c2=O)cc1,38.1*,-2.0,3.1,-9.3,-2.9,-1.3
COc1ccc(CN(C)C[C@@H]2Oc3ccc(NC(=O)NC(C)C)cc3C(=O)N([C@@H](C)CO)C[C@@H]2C)cc1,nt,nt,nt,2.6,-0.4,nt
CC1(C)OC2CC3C4CC=C5CC(O)CCC5(C)C4CCC3(C)C2(C(=O)CO)O1 (centres undefined),-2.1,-2.1,9.1,-2.4,8.6,2.4
O=C(C[n+]1cccc(Br)c1)c1ccccc1,-7.7,2.5,6.3,1.3,1.7,2.1
Cc1ccccc1-c1cnc2c(c1)C(=O)N([C@H](C)CO)C[C@@H](C)[C@@H](CN(C)Cc1cccnc1)O2,nt,nt,nt,-0.3,3.6,nt
N#Cc1ccc(CSc2nnc(-c3cccc(S(=O)(=O)N4CCCCC4)c3)o2)cc1,44.3*,-1.5,-4.6,nt,nt,-0.1
C[C@@H]1CN([C@H](C)CO)C(=O)Cc2cc(NC(=O)c3ccncc3)ccc2O[C@H]1CN(C)S(=O)(=O)c1cn(C)cn1,nt,nt,nt,-0.3,76.6*,nt
CCOC(=O)c1ccc(-c2ccc(C=O)o2)cc1,64.1*,-1.1,-4.5,-1.3,5.5,-0.2
COc1ccc(N/N=C(/Oc2ccc([N+](=O)[O-])cc2)C(C)=O)cc1,0.9,-0.7,-5.8,nt,nt,-0.6
C[C@@H]1CCCCO[C@H](CN(C)C(=O)Nc2ccc(C(F)(F)F)cc2)[C@@H](C)CN([C@H](C)CO)C(=O)c2cc(NC(=O)Nc3ccccc3)ccc2O1,nt,nt,nt,-0.5,5.4,nt
CN1C(=O)c2cc(NS(=O)(=O)c3cccc(F)c3)ccc2OC[C@H]2O[C@H](CC(=O)O)CC[C@H]21,nt,nt,nt,-2.5,-0.3,nt
COc1cc(N2C(=O)C=CC2=O)c(OC)cc1Cl,nt,0.0,2.8,35.3*,0.4,-0.8
Cc1nn(-c2ccccc2)c2c1C(c1ccc(F)cc1F)C(C#N)=C(N)O2 (centres undefined),30.1*,-1.8,1.1,nt,nt,4.8
C[C@@H](NC(=O)C[C@@H]1CC[C@H]2[C@@H](COC[C@H](O)CN2C(=O)Nc2cccc(F)c2)O1)c1ccccc1,nt,nt,nt,4.0,-0.2,nt
COc1ccccc1-n1cc(-c2ccccc2)[nH]c1=S,-3.8,-1.5,-1.1,1.7,6.2,-0.9
O=C(Nc1ccccc1F)N1C[C@@H]2[C@H](c3ccccc31)[C@@H](CO)N2C(=O)C1CC1,nt,nt,nt,-0.3,-0.5,nt
COc1cc(C(=O)NCCC(=O)NC2CCCCC2)cc(OC)c1OC,1.2,-2.9,-4.2,0.5,1.6,3.5
CN(C1=NC(=O)C(CC(=O)Nc2ccc(Br)cc2)S1)c1ccc(O)cc1 (centres undefined),-3.7,-4.0,61.0*,nt,nt,0.6
COc1ccc(OC)c(NC(=O)C2CC(C)=C(C)CC2C(=O)O)c1 (centres undefined),42.7*,0.1,3.5,nt,nt,2.7
COc1ccc(C2(c3ccc(OC)cc3)NC(=O)N(CC(=O)Nc3ccc(OC)c(OC)c3)C2=O)cc1,51.2*,-0.6,8.4,-2.4,10.2,1.1
O=C(NC1CCCCC1)c1ccc(CS(=O)Cc2ccccc2Cl)o1 (centres undefined),nt,-0.4,1.6,-0.2,5.2,2.3
